Compound activity from PubChem.
Rows were chosen to be rich in hits. Some 0.77% of all compounds tested hit in one or more screens of this group.
bIAP activator: increases bovine intestinal alkaline phosphatase activity | purified bovine IAP, CDP-star luminescence, 30 min; active compounds read high; fold of DMSO-control signal, blank-subtracted | activation factor at 20 µM | hit rate 0.17% among 200,000;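 active = activation factor of 2 or more at 20 µM, a signal rise over negative controls twice the positive control's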
hIAP inh: human IAP inhibition; inhibition, % at 10 µM; P09923; purified IAP, CDP-Star luminescence, 30 min; hit rate 0.12% among 330,000; AID 2544;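 active = inhibition reaching a set limit with compound at 10 µM in the primary screen, cut at about 35% in these data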;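 also: plate controls were DMSO wells with enzyme for no effect and no-enzyme buffer wells for full effect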
Target sequence (P09923 whole entry, looked up): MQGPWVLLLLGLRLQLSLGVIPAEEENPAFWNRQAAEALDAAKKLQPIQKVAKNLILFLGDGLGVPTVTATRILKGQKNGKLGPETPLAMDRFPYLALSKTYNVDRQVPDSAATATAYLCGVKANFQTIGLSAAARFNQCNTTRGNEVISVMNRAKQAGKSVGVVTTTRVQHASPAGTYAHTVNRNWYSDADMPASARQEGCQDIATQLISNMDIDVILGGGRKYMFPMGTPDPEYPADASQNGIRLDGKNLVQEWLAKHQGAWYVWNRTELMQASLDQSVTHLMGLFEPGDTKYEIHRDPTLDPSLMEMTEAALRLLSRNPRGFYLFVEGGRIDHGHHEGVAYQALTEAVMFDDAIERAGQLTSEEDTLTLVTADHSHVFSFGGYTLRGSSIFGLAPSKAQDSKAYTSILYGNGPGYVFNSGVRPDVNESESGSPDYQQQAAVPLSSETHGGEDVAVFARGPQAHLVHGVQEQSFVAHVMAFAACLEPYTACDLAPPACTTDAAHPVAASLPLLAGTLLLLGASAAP
mIAP inh: blocks mouse intestinal alkaline phosphatase | purified mouse IAP, CDP-Star luminescence, 30 min | inhibition, % at 10 µM | hit rate 0.2% among 330,000 | AID 2806;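 active = inhibition of at least 40% at 10 µM in the primary screen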;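 also: plate controls were DMSO with enzyme for no effect and no enzyme wells for full effect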
mIAP activ: mouse IAP activation | AID 2805 | activation factor at 10 µM | muIAP, CDP-Star luminescence, 30 min; active compounds read high; 1 = vehicle-only enzyme signal, 0 = enzyme-free wells | hit rate 0.24% among 330,000;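 active = activation factor of at least 2 at 20 µM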
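System: Mouse IAP enzyme | Also added: CDP-Star substrate | Dosing: Compounds dispensed in DMSO | Schedule: 30 min enzyme-substrate-compound incubation at room temperature | Technique: Chemiluminescence readout | Control set: DMSO-only wells and no-enzyme negative control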
hIAP act: human IAP activation | hit rate 0.16% among 330,000 | activation factor at 10 µM | P09923 | purified human IAP, CDP-Star luminescence, 30 min; active compounds read high; 1 = vehicle-only enzyme, 0 = enzyme-free background;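 active = activation factor of the enzyme at least 2-fold when tested at 20 µM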
bIAP inhibitor: blocks bovine intestinal alkaline phosphatase activity; purified bovine IAP, CDP-star luminescence, 30 min; inhibition, % at 20 µM; 190,000 tested, under 10 active;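 active = over 50% inhibition of intestinal alkaline phosphatase at 20 µM in the single-dose screen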
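System: purified bovine intestinal alkaline phosphatase (IAP) enzyme; Input: IAP diluted 1/65,000,000 in the well; Measured by: CDP-star luminescence signal; Compound dosing: 20 µM single dose; Incubation: 30 min reaction at room temperature.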
mIAP inh confirm: mouse IAP inhibition confirmation. inhibition, % at 10 µM. purified mouse IAP, CDP-Star luminescence, 30 min. hit rate 4.7% among 11,000. shares compounds with mIAP inh;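 active = inhibition of at least 40% at 10 µM in either of the two replicates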;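 also: plate controls were DMSO wells with enzyme for no effect and buffer wells lacking enzyme for full effect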
Numbers without * were called inactive; i = inactive; / = not tested or not shown.

SMILES	bIAP activator	hIAP inh	mIAP inh	mIAP activ	hIAP act	bIAP inhibitor	mIAP inh confirm
COc1cccc(NC(=O)NC2CCCc3ccccc32)c1 (centres undefined)	1.1	0.3	-183.9	2.84*	0.997	-9.3	-174.0
C[C@@H]1O[C@@H](O[C@H]2[C@H](O)[C@@H](O)[C@H](Oc3c(-c4ccc(O)c(O)c4)oc4cc(O)cc(O)c4c3=O)O[C@@H]2CO)[C@H](O)[C@H](O)[C@H]1O	/	21.5	57.7*	0.423	0.785	/	48.0*
Cc1ccccc1CN(C)CC(=O)NC(C)CCc1ccccc1 (centres undefined)	1.1	-8.8	-9.7	1.1	1.09	-9.0	/
CC(=O)N1CCOc2ccc(S(=O)(=O)N3C(C)CCCC3C)cc21 (centres undefined)	/	12.3	8.8	0.912	0.877	/	/
O=C(Nc1cccc(C(=O)O)c1)/C(=C\c1ccccc1)NC(=O)c1ccccc1	1	-4.5	0.8	0.992	1.04	3.7	/
Cn1c(=O)[nH]c(=O)c2c1nc(N1CCOCC1)n2CC(=O)c1ccccc1	1.1	-23.3	-3.3	1.03	1.23	-8.2	/
CCCC1=NN2C(=N)/C(=C\c3ccc(SCc4ccco4)o3)C(=O)N=C2S1	0.8	11.1	57.3*	0.427	0.889	17.4	69.8*
C=CCc1cccc(/C=N/NC(=O)c2ccc3nc[nH]c3c2)c1O	/	0.9	4.3	0.957	0.991	/	/
Cc1cc(C)cc(NC(=O)Cn2c(-c3ccccc3Cl)nc3ccccc32)c1	1.1	-10.0	-178.7	2.79*	1.1	-13.4	-148.4
CCN(CC)P(=O)(c1ccccc1)c1c(C)nc2ccccn12 (centres undefined)	/	-4.8	5.5	0.945	1.05	/	/
O=C1C(Nc2ccccc2)=C(N2CCCCC2)C(=O)c2ccccc21	0.8	3.9	-0.3	1	0.961	15.9	/
O=C(Nc1cccc(Cl)c1)NC1CC2CCC1C2 (centres undefined)	/	-10.6	-219.7	3.2*	1.11	/	-163.6
O=C(CNC(=S)N(CCCN1CCOCC1)Cc1cccs1)NCCCN1CCOCC1	1.1	4.9	15.3	0.847	0.951	-9.8	/
COc1ccc(NC(=O)CC(NCCc2ccccc2)C(=O)O)c(OC)c1 (centres undefined)	1	2.5	1.5	0.985	0.975	4.6	/
COc1ccccc1CNC(=O)C1(NC(=O)Nc2ccc(C)cc2)CCCCC1	4.9*	-182.8	-490.4	5.9*	2.83*	-385.8	-243.8
C[C@@H](C(=O)Nc1ccc2ccccc2c1)[C@H]1C[C@]1(C)[C@H](NC(=O)c1cccnc1)c1ccccc1	0.8	13.1	-81.2	1.81	0.869	18.3	/
Cc1cc(-c2csc(NC(=O)c3ccc(=O)[nH]c3)n2)c(C)n1Cc1ccco1	/	6.5	48.2*	0.518	0.935	/	65.4*
CNC(=S)NNC(=O)c1cccn(Cc2ccc(Cl)c(Cl)c2)c1=O	1.2	-80.9	22.1	0.779	1.81	-19.0	/
O=C(CSc1ccc(-c2ccncc2)nn1)c1ccccc1	0.9	6.1	-4.0	1.04	0.939	7.6	/
CC(=O)Nc1ccc(SCC(=O)NNC(=O)CN(C)S(=O)(=O)c2ccc(C)cc2)cc1	/	-7.5	-0.2	1	1.07	/	/
O=C(c1cccs1)[C@@H]1[C@@H]2C(=O)N(Cc3ccc4c(c3)OCO4)C(=O)[C@@H]2C2c3ccccc3C=CN21 (some centres undefined)	0.9	1.2	46.1*	0.539	0.988	6.7	43.1*
O=C(Nc1cccc(Cl)c1)Nc1nc(-c2ccc(Cl)cc2)cs1	0.6	12.1	-187.6	2.88*	0.879	38.1	-109.8
Cc1c2cc(O)c(=O)cc-2oc2cc(O)c(O)cc12	0.4	25.4	73.0*	0.27	0.746	/	85.6*
Cc1nc(N)sc1-c1csc(Nc2cccc(C(=O)O)c2)n1	/	10.1	51.9*	0.481	0.899	/	54.0*
CC/C(C)=N/Nc1nc2c(c(=O)[nH]c(=O)n2C)n1CCc1ccccc1	1	-15.8	41.0*	0.59	1.16	1.8	46.7*
SMILES	bIAP activator	hIAP inh	mIAP inh	mIAP activ	hIAP act	bIAP inhibitor	mIAP inh confirm
C[C@@H]1CN([C@H](C)CO)C(=O)c2cc(NC(=O)Nc3cccc4ccccc34)ccc2O[C@H]1CN(C)Cc1ccc(C(F)(F)F)cc1	/	-9.8	-230.7	3.31*	1.1	/	-120.2
Oc1cccc(O)c1O	/	0.1	52.1*	0.479	0.999	/	57.9*
NS(=O)(=O)c1ccc(N=Nc2c[nH]c(=O)c(O)c2)cc1	/	-11.7	68.4*	0.316	1.12	/	81.1*
Cc1ccc(S(=O)(=O)N2CCN(CC(=O)NC(=O)NCc3ccco3)CC2)cc1C	/	2.4	5.5	0.945	0.976	/	/
CC(Cc1cccs1)NC(=O)Nc1ccc(F)cc1 (centres undefined)	1	0.6	-16.9	1.17	0.994	3.2	/
COc1ccc(NC(=O)Nc2cccc3c2O[C@H](CN(C)Cc2ccc(-c4ccccc4)cc2)[C@@H](C)CN([C@H](C)CO)C3=O)cc1	/	4.3	-14.8	1.15	0.957	/	/
O=C(O)Cn1nnc(-c2cccs2)n1	1	4.2	3.2	0.968	0.958	-0.6	/
CCCCn1c(=N)n(CC(=O)c2ccco2)c2ccccc21	0.8	12.1	-7.4	1.07	0.879	17.8	/
COc1cccc(NC(=O)NC2CCCCCCC2)c1	/	-13.5	-105.3	2.05*	1.14	/	-167.0
C#CCOCCOCCOCCNc1nc(N2CCN(C(=O)CCCCCCCCCCNC(=O)[C@@H](CCC(=O)O)n3cc(CCCCCN)nn3)CC2)nc(N2CCN(C(=O)CCCCCCCCCCNC(=O)[C@H]([C@@H](C)CC)n3cc(CCCCCN)nn3)CC2)n1	/	-2.3	-119.7	2.2*	1.02	/	-175.5
CCOC(=O)c1ccc(Nc2ncnc3nc[nH]c23)cc1	1.2	-77.6	4.0	0.96	1.78	-15.6	/
COc1ccc(NC(=O)NC2CCCc3ccccc32)c(OC)c1 (centres undefined)	/	-3.5	-12.9	1.13	1.03	/	/
C#CCOCCOCCOCCNc1nc(N2CCN(C(=O)CCCCCCCCCCNC(=O)Cn3cc(C[C@@H](C)O)nn3)CC2)nc(N2CCN(C(=O)CCCCCCCCCCNC(=O)[C@H](CCCN=C(N)N)n3cc(C[C@@H](C)CC)nn3)CC2)n1	/	0.5	-390.8	4.91*	0.995	/	-468.0
Cn1cccc1/C=C1\SC(=S)N(Nc2ccccc2)C1=O	/	-20.0	40.3*	0.597	1.2	/	49.7*
CCOC(=O)c1ccc(N2CCN(c3ccccc3F)CC2)c(NC(=O)Nc2cccc(OC)c2)c1	1.2	-71.6	i	8.55*	1.72	-20.2	-362.4
C#CCOCCOCCOCCNc1nc(N2CCN(C(=O)CCCCCCCCCCNC(=O)[C@H](CO)n3cc(CCCSC)nn3)CC2)nc(N2CCN(C(=O)CCCCCCCCCCNC(=O)[C@H](CCCN=C(N)N)n3cc(C[C@@H](C)CC)nn3)CC2)n1	/	-37.1	-160.8	2.61*	1.37	/	-497.7
COC(=O)C(C)Oc1ccc(Cl)c(CN2OCC(C)(C)C2=O)c1 (centres undefined)	/	-12.3	0.5	0.995	1.12	/	/
